From PubChem BioAssay
proCasp3 act – activates human procaspase-3; AID 463141; recombinant procaspase-3 D3A, Ac-DEVD-pNA absorbance 405 nm; activation, % at 8.5 µM; P42574; 0.11% of 330,000 active;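 active = activation above the mean of all tested compounds plus 3 SD, cut at about 21% in these data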;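 note: 0% = DMSO alone and 100% = DMSO wells spiked with extra 5 µM PC-3 D3A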
Target sequence (P42574 whole entry D9A/D28A/D175A): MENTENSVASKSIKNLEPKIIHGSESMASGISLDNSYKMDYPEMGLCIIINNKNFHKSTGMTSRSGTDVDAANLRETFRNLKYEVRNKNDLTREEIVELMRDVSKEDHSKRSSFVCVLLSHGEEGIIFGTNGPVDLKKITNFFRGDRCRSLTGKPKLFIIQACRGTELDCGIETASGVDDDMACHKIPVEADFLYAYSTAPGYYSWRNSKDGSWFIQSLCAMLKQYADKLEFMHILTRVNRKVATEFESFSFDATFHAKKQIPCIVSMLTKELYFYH
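Evaluation: percent activation relative to control range; Material: Procaspase-3 D3A mutant, all three cleavage aspartates alanine; Compound: single dose, 8.5 µM nominal compound, 0.8% DMSO; Replication: one well per compound; Signal: absorbance at 405 nm, 0 and 120 min; Schedule: 1 h preincubation plus 2 h reaction at 25 °C.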
MsrA inh – bovine MsrA inhibition. purified bovine MsrA, absorbance read-out. inhibition, % at 15.5 µM. AID 651718. 0.75% of 360,000 active; in the data active = inhibition above about 4.5%;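 note: 0% = vehicle wells with enzyme and 100% = reference inhibitor wells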
bovine MsrA act – activates bovine MsrA enzyme. purified bovine MsrA, absorbance read-out. activation, % at 10.6 µM. 0.3% of 360,000 active; in the data active = activation above about 7.5%;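 note: 0% = vehicle and 100% = reference activator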
proCasp7 act – counter-screen: procaspase-7 (human) activation | P55210 | recombinant procaspase-7, Ac-DEVD-pNA absorbance 405 nm; D23A/D198A/D206A triple mutant, cannot self-cleave; scale: DMSO 0, 5 µM enzyme 100 | activation, % at 8.5 µM | 0.093% of 330,000 active | AID 463210;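 active = percent activation above the screen-wide mean plus 3 SD, cut at about 25% in these data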
Target sequence (P55210 whole entry D23A/D198A/D206A): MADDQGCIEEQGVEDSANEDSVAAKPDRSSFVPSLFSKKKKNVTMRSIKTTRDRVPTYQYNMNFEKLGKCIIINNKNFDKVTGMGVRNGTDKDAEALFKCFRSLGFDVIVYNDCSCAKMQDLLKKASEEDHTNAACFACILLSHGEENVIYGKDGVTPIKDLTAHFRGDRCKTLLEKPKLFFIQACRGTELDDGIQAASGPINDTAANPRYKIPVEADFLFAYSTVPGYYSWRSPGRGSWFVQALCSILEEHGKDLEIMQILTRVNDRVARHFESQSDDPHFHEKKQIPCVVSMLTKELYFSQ
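Replicates: singlicate. Assay system: Procaspase-7 triple mutant (PC-7 D3A). Signal: 405 nm absorbance of p-nitroaniline. Times: 1 h preincubation, 2 h reaction. Buffer or medium: Zinc-free HEPES pH 7.4 with 300 mM NaCl, 0.01% Triton X-100. Also added: DEVD-pNA substrate. Benchmarks: DMSO wells as 0%, DMSO with 5 µM added PC-7 as 100%.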
MsrA act confirm – bovine methionine sulfoxide reductase A activation confirmed | shares compounds with bovine MsrA act | purified bovine MsrA, absorbance read-out | activation, % at 10.6 µM | 12% of 1,000 active | AID 602270; in the data active = activation above about 4%;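 note: enzyme coupled to thioredoxin and thioredoxin reductase with NADPH; 0% = vehicle wells and 100% = reference activator wells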
Active calls of the source: *; / = no result shown. This is a sample that favours compounds with a hit; in the whole collection about 1.2% have one here.

SMILES	proCasp3 act	MsrA inh	bovine MsrA act	proCasp7 act	MsrA act confirm
O=C(COC(=O)c1ccc([N+](=O)[O-])s1)NC(c1ccccc1)c1ccccc1	-6	2	17*	-8	6.0*
O=C(/C=C(\Nc1cccc(F)c1)c1ccccc1)c1ccccc1	/	0	/	/	/
O=C(NCc1ccco1)Nc1c(Cl)cc(Cl)cc1Cl	/	-1	/	/	/
O=C(CSc1ccccc1C(=O)O)NCc1ccccc1	6	0	8.1*	-6	-1
O=C(Nc1cccc([N+](=O)[O-])c1)c1ccc([N+](=O)[O-])o1	/	2	9.8*	/	5.7*
O=C(C(=O)N1CCN(S(=O)(=O)c2ccccc2)CC1)c1cccc(C(F)(F)F)c1	/	1	/	/	/
COC(=O)c1c(-c2ccc(OC)cc2)c2c(c3c4cc(OC)ccc4n(S(=O)(=O)c4ccc(C)cc4)c13)C(=O)N(C)C2	/	1	/	/	/
CC(C)(C)c1ccc(NC(=O)COC(=O)c2ccc([N+](=O)[O-])s2)cc1	-3	0	10*	12	4.3*
Cn1cc(S(=O)(=O)c2ccccc2)c(=O)c2cc(Cl)ccc21	-1	0	-6	-6	/
C=CC[C@]12C[C@@]3(O[C@H](c4ccc(C(F)(F)F)cc4)N=C3C[C@H](c3ccc(OC)cc3)[C@H]1C)N(Cc1ccncc1)C2=O	/	0	/	/	/
CC(CN(C)Cc1ccccc1)OC(=O)c1cccs1 (stereo not given)	-6	0	8.4*	-8	-2
CC1=CC2C3C(=O)N(c4ccccc4)C(=O)C3C1C(=O)C2(O)C(C)C (stereo not given)	/	0	/	/	/
COC(=O)C1=C(C)N(C)C(=NCc2cc(OC)c(OC)c(OC)c2)NC1c1cccc(C(F)(F)F)c1 (stereo not given)	/	0	/	/	/
Cc1ccc(S(=O)(=O)N2CCC(C(=O)NCCCOC(C)C)CC2)cc1	2	-1	7.7*	2	0
COc1ccc(N2C[C@@]3(O)CC[C@@H](O)[C@@H](OC)[C@@H]3[C@@](C)(O)[C@@H]2CC=C(C)C)cc1	/	0	/	/	/
O=C(O)c1cc(-c2ccc(Cl)cc2)n[nH]1	-7	0	9.2*	18	-2
O=C1CCC(NC(=O)Cc2ccccc2)C(=O)N1 (stereo not given)	/	1	/	/	/
OC[C@@H]1CN(Cc2ccc3c(c2)OCO3)C[C@H](n2cnc3c(N4CCOCC4)ncnc32)O1	/	1	7.8*	/	0
COC(=O)C1=C(C)N(Cc2cccc(C(F)(F)F)c2)C(=NCc2ccc(OC)cc2)NC1c1ccccc1 (stereo not given)	/	-2	/	/	/
Cc1ccccc1OC(=O)n1c(=S)oc2cc(Cl)ccc21	-8	0	9.0*	-4	0
CCOC(=O)c1[nH]c2ccc(OC)cc2c1NS(=O)(=O)c1ccc(OC)cc1OC	4	0	9.7*	-5	-2
C[C@H](CO)N1C[C@H](C)[C@@H](CN(C)C(=O)c2ccncc2)OCc2cn(nn2)CCCC1=O	/	0	/	/	/
COc1cc(Nc2ccc(C(=O)O)cc2[N+](=O)[O-])cc(OC)c1	-12	2	9.7*	-5	8.1*
C=CCCC(=O)N1C[C@H]2CCN(C)[C@H]2C[C@H]1c1ccccc1Br	/	0	/	/	/
COc1ccc(NC(=O)N(C)C[C@H]2OCCCC[C@@H](C)Oc3ccc(NC(=O)c4ccccc4)cc3C(=O)N([C@H](C)CO)C[C@@H]2C)cc1	/	0	11*	/	-2
SMILES	proCasp3 act	MsrA inh	bovine MsrA act	proCasp7 act	MsrA act confirm
CCCCCC(=O)NNC(=S)NC(=O)c1cccc([N+](=O)[O-])c1	-12	1	8.9*	-3	1
O=C(NCCc1ccccc1)c1c(F)cccc1F	6	0	11*	5	0
COC(=O)c1cc2c(c3c4ccccc4n(S(=O)(=O)c4ccc(C)cc4)c13)C(=O)N(CC(C)C)C2	/	1	/	/	/
O=C(Cc1ccccc1)N/N=C/c1ccc([N+](=O)[O-])s1	-5	2	7.9*	10	1
O=C(NCc1ccccc1)/C(=C/c1ccccc1)NC(=O)c1ccco1	12	-1	-6	5	/
CC(=O)Nc1ccc(SC[C@H](Cc2ccccc2)N2CC[C@@H](O)CCC2=O)cc1	1	0	9.3*	-4	-1
CCOc1ccc(-c2nnc(-c3ccncc3)o2)cc1	-5	2	-2	1	/
Clc1ccc(Cn2nc(-c3ccccc3)nc2-c2ccccc2)cc1	-3	0	8.7*	5	0
Cc1c(C(=O)N/N=C/c2ccccc2)sc(=S)n1C	4	3	1	8	/
Cc1ccc(NC(=O)CCC(=O)NNC(=O)NC23CC4CC(CC(C4)C2)C3)cc1C	-2	1	9.0*	2	0
COc1ccc(S(=O)(=O)N2CCOCC2)cc1NC(=O)COC(=O)c1ccc([N+](=O)[O-])s1	7	/	20*	4	11*
COC(=O)[C@]12C[C@H](CC(=O)NCc3cccc(C(F)(F)F)c3)C(=O)N(Cc3ccccc3)C1=C[C@H](C1CCCC1)O[C@@H]2C	/	0	/	/	/
O=C(COC(=O)c1ccc([N+](=O)[O-])s1)Nc1cccc(S(=O)(=O)NC2=NCCCCC2)c1	10	3	9.8*	-2	4.4*
N#C/C(=C\C=C\c1ccccc1)C(=O)NCc1ccco1	-5	4	-6	-11	/
Cn1c2c(c(=O)n(C)c1=O)C(C(F)(F)F)(C(F)(F)F)N=C(CCC1CCCCC1)N2	3	2	6	0	/
O=C(CC(c1ccccc1)c1cc(Cl)ccc1O)N1CCOCC1 (stereo not given)	1	0	9.8*	-11	0
Cc1cccc(N2CCN(S(=O)(=O)c3ccc(-c4coc(C)n4)cc3)CC2C)c1 (stereo not given)	4	0	7.7*	7	-1
COc1cccc(COc2ccccc2C2Nc3ccc(Br)cc3C(=O)N2NC(=O)c2ccncc2)c1 (stereo not given)	3	1	18*	3	-3
C[C@]12c3[nH]c4cc(-c5ccco5)ccc4c3CCN1C(=O)[C@@H](CC(=O)NCCC1=CCCCC1)C[C@@H]2C(=O)N1CCCCC1	-3	1	8.3*	1	-3
Nn1c(SCC(=O)Nc2ccc(F)c(F)c2)nnc1C1CCCCC1	1	0	9.3*	1	-2
COC(=O)c1ccccc1S(=O)(=O)N1CCC(c2nc3ccccc3o2)CC1	2	0	12*	1	-2
Nn1cnnc1N/N=C/c1ccc(Cl)c([N+](=O)[O-])c1	-16	1	18*	-23	1
CCC(C)NS(=O)(=O)c1ccc(NC(=O)c2cccs2)cc1 (stereo not given)	10	-1	-1	7	/
c1ccc(Cc2cnc(N3CCN(Cc4cccc(-c5ccsc5)n4)CC3)nc2)cc1	/	-1	/	/	/
COc1ccc(C(CNC(=O)c2cccc(N(C)C)c2)N2CCCC2)cc1 (stereo not given)	6	2	9.0*	-10	0
CS(=O)(=O)N1CCN(C(=O)c2ccc(Cl)s2)CC1	3	-1	16*	7	-1
O=C(C(=O)N1CCC(CNS(=O)(=O)c2ccc(F)c(F)c2)CC1)c1cc2ccccc2o1	/	1	/	/	/
